From ChEMBL document CHEMBL4425150, “l-Cystine Diamides as l-Cystine Crystallization Inhibitors for Cystinuria” (J Med Chem, 2016)
Active and inactive are the calls of the source. The calls are words filed in the database; no cut-off is given here.

Legend:
Cystine [1] = experiment: Potency index, ratio of L-cystine dimethyl ester concentration to compound concentration required to double metastable supersaturation range of L-cystine
Summary of the method: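 Ratio is the EC2x of L-cystine dimethyl ester divided by the compound's EC2x. EC2x came from 72 h incubation at 25 °C in supersaturated L-cystine, with supernatant L-cystine measured by OPA/NBC fluorescence.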

[2] = Drug level in SLC3A1 knock out 129/C57BL6 mouse urine at 29.3 umol/kg, po administered daily through gavage for 1 week measured 4 hrs post last dose by LC-MS/MS analysis; type: ADME, organism-based; conditions: read-out: Drug uptake
Summary of the method: (§1)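 Male mice, wild-type or Slc3a1 knockout, 4–5 per group, dosed by daily oral gavage at 29.3 μmol/kg for 1 week. Urine from each mouse collected individually over the 4 h right after the last dose. Compound in urine quantified by LC-MS/MS; pre-dose urine also tested.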

Cystine [3] = experiment: Inhibition of hexagonal L-cystine plate crystal growth assessed as induction of plate to rod crystal morphology at 15 to 45 uM after 25 mins by atomic force microscopic analysis
Cystine [4] = experiment: Inhibition of hexagonal L-cystine plate crystal growth assessed as reduction in crystal mass yield at 15 to 45 uM after 25 mins by atomic force microscopic analysis
Cystine [5] = experiment: Inhibition of L-cystine stone formation in SLC3A1 knock out 129/C57BL6 mouse model of cystinuria at 29.3 umol/kg, po administered daily through gavage for 4 weeks; type: functional, organism-based
Summary of the method: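 Male Slc3a1 knockout mice, groups of six or seven, dosed by daily gavage at 29.3 μmol/kg for 4 weeks. A parallel control group of seven mice received water only. Read-out is the fraction of mice forming stones.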

Cystine [6] = experiment: Inhibition of hexagonal L-cystine plate crystal growth assessed as step velocity for crystal growth rate at 30 uM after 25 mins by atomic force microscopic analysis relative to control
Summary of the method: (§2)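 In situ AFM of step velocity on {100} steps of hexagonal L-cystine crystals in aqueous 2 mM L-cystine, with additive at 15, 30 or 45 μM. Result expressed as V/V0, where V0 is the velocity measured first without additive; the value is a range.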

[7] = Drug level in 129/C57BL6 mouse urine at 29.3 umol/kg, po administered daily through gavage for 1 week measured 4 hrs post last dose by LC-MS/MS analysis; type: ADME, organism-based; conditions: read-out: Drug uptake; summary of the method: as §1
Cystine [8] = experiment: Inhibition of L-cystine crystallization assessed as concentration required to double metastable supersaturation range of L-cystine after 72 hrs by OPA/NBC derivatization based fluorescence assay
Summary of the method: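 Test solution (5 μL) added to 500 μL supersaturated L-cystine, then held at 25 °C for 72 h and centrifuged (10000 rpm, 4 min). Supernatant diluted 2-fold, reduced with DTT (rt, 10 min), alkylated with iodoacetic acid (rt, 15 min), then derivatized with OPA/NBC (3 min). Fluorescence read at Ex 355/Em 460 nm gives L-cystine concentration. EC2x is the inhibitor concentration doubling the lower-plateau L-cystine level.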

Cystine [9] = experiment: Inhibition of hexagonal L-cystine plate crystal growth assessed as step velocity for crystal growth rate at 45 uM after 25 mins by atomic force microscopic analysis relative to control; summary of the method: as §2
[10] = Half life in pH 7.4 phosphate buffered saline at 100 uM at 37 degC by LC-MS/MS analysis; type: physicochemical; conditions: buffer, pH 7.4, 100 µM
Summary of the method: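 Compound incubated in pH 7.4 phosphate buffered saline at 37 °C. Disappearance of parent followed over time by LC-MS, and half-life derived from that.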

Cystine [11] = experiment: Inhibition of hexagonal L-cystine plate crystal growth assessed as step velocity for crystal growth rate at 15 uM after 25 mins by atomic force microscopic analysis relative to control; summary of the method: as §2

| Ratio (Cystine [1]) | concentration at 4 h [2] | inhibition (Cystine [3]) | inhibition (Cystine [4]) | Ratio (Cystine [6]) | concentration at 4 h [7] | CD (Cystine [8]) | Ratio (Cystine [9]) | t1/2 [10] | Ratio (Cystine [11]) | Structure (SMILES) | inhibition (Cystine [5]) |
| --- | --- | --- | --- | --- | --- | --- | --- | --- | --- | --- | --- |
| 24.5 | 7.59 µM | Active | Active | 0.32 to 0.5 | 2100 nM | 0.26 µM | 0.3 to 0.4 | 19.8 days | 0.52 to 0.66 | CN1CCN(C(=O)[C@@H](N)CSSC[C@H](N)C(=O)N2CCN(C)CC2)CC1.Cl.Cl.Cl.Cl | Active |
| 7.4 | 2.09 µM | Active | Active | 0.34 to 0.58 |  | 0.86 µM | 0.29 to 0.53 | 46.2 days | 0.44 to 0.65 | Cl.Cl.N[C@@H](CSSC[C@H](N)C(=O)N1CCOCC1)C(=O)N1CCOCC1 | inactive |
|  |  | Active | Active | 0.27 to 0.54 |  | 6.37 µM | 0.21 to 0.48 | 0.11 days | 0.4 to 0.65 | COC(=O)[C@@H](N)CSSC[C@H](N)C(=O)OC |  |
